Source: ChEMBL document CHEMBL1148274, “Bile acid amides derived from chiral amino alcohols: novel antimicrobials and antifungals” (Bioorg Med Chem Lett, 2004)
Converted amounts (≈) assume the structure as drawn.

Legend:
Salmonella typhimurium = experiment: Antibacterial activity against gram negative bacteria Salmonella Typhimurium was determined by twofold Micro-broth dilution assay; type: functional, organism-based, Salmonella enterica subsp. enterica serovar Typhimurium; details: Salmonella enterica
How it was run: (§1)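 Broth microdilution with two-fold serial dilutions of compound added to pre-inoculated microtitre plates. Inoculum diluted in phosphate-buffered saline to 10^6 cfu/mL, then plated at a final 10^3 cells per 150 µL medium. Controls were medium plus inoculum and a solvent control at the highest-concentration solvent level. Plates incubated at 37 °C and read by OD at 600 nm. IC50 is the concentration giving 50% of control-inoculum growth.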

Sporothrix schenckii [1] = experiment: Antifungal activity against Sporothrix schenck ii was determined by twofold Micro-broth dilution assay; type: functional, organism-based
How it was run: (§2)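 Fungal strains tested by two-fold serial broth microdilution in microtitre plates. Cells diluted in phosphate-buffered saline to 10^6 cfu/mL and inoculated at a final 10^3 cells per 150 µL medium. Medium/inoculum and solvent controls were included. Incubation at 28 °C, then OD read at 600 nm. IC50 is the concentration at which growth is 50% of the control inoculum.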

Candida albicans = experiment: Antifungal activity against Candida albicans was determined by twofold Micro-broth dilution assay; type: functional, organism-based; how it was run: as §2
Cryptococcus neoformans = experiment: Antifungal activity against Cryptococcus neoformans was determined by twofold Micro-broth dilution assay; type: functional, organism-based; how it was run: as §2
Salmonella typhi = experiment: Antibacterial activity against gram negative bacteria Salmonella typhi was determined by twofold Micro-broth dilution assay; type: functional, organism-based, Salmonella enterica subsp. enterica serovar Typhi; details: Salmonella enterica
Streptococcus mutans = experiment: Antibacterial activity against gram positive bacteria Streptococcus mutans was determined by twofold Micro-broth dilution assay; type: functional, organism-based; how it was run: as §1
Enterococcus faecalis = experiment: Antibacterial activity against gram positive bacteria Enterococcus faecalis was determined by twofold Micro-broth dilution assay; type: functional, organism-based; how it was run: as §1
Shigella flexneri = experiment: Antibacterial activity against gram negative bacteria Shigella flexenerii was determined by twofold Micro-broth dilution assay; type: functional, organism-based; how it was run: as §1
Aspergillus flavus = experiment: Antifungal activity against Aspergillus flavus was determined by twofold Micro-broth dilution assay; type: functional, organism-based; how it was run: as §2
Aspergillus niger = experiment: Antifungal activity against Aspergillus niger was determined by twofold Micro-broth dilution assay; type: functional, organism-based; how it was run: as §2
Nannizzia gypsea [2] = experiment: Antifungal activity against Microsporum gypseum was determined by twofold Micro-broth dilution assay; type: functional, organism-based; how it was run: as §2
Trichophyton rubrum = experiment: Antifungal activity against Trichophyton rubrum was determined by twofold Micro-broth dilution assay; type: functional, organism-based; how it was run: as §2
Histoplasma capsulatum = experiment: Antifungal activity against Histoplasma capsulatum was determined by twofold Micro-broth dilution assay; type: functional, organism-based
How it was run: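 Fungal broth microdilution. Cells were diluted to 10^6 cfu/mL in phosphate-buffered saline and seeded at a final 10^3 cells per well. Two-fold serial compound dilutions were added. Plates carried inoculum-only and solvent controls, the solvent matched to the highest concentration. After incubation at 28 °C, OD was read at 600 nm. IC50 is the concentration where growth is 50% of control.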

Escherichia coli = experiment: Antibacterial activity against gram negative bacteria Escherichia coli was determined by twofold Micro-broth dilution assay; type: functional, organism-based; how it was run: as §1
[3] = system: Staphylococcus epidermidis; experiment: Antibacterial activity against gram positive bacteria Staphylococcus epidermidis was determined by twofold Micro-broth dilution assay; type: functional, organism-based; how it was run: as §1
Staphylococcus aureus = experiment: Antibacterial activity against gram positive bacteria Staphylococcus aureus was determined by twofold Micro-broth dilution assay; type: functional, organism-based; how it was run: as §1
Klebsiella aerogenes = experiment: Antibacterial activity against gram negative bacteria Enterobacter aerogens was determined by twofold Micro-broth dilution assay; type: functional, organism-based; how it was run: as §1
Sporothrix schenckii [4] = experiment: Antifungal activity against Sporothrix schenck ii was determined by twofold Micro-broth dilution assay; No data; type: functional, organism-based; how it was run: as §2
Nannizzia gypsea [5] = experiment: Antifungal activity against Microsporum gypseum was determined by twofold Micro-broth dilution assay; No data; type: functional, organism-based; how it was run: as §2
[6] = Sporothrix schenckii, read-out: IC50
[7] = Candida albicans, read-out: IC50
[8] = Aspergillus flavus, read-out: IC50
[9] = Aspergillus niger, read-out: IC50
[10] = Nannizzia gypsea, read-out: IC50
[11] = Trichophyton rubrum, read-out: IC50

Compound | IC50 (Salmonella typhimurium) [µg/mL] | IC50 (Sporothrix schenckii [1]; [6]) [µg/mL] | IC50 (Candida albicans; [7]) [µg/mL] | IC50 (Salmonella typhi) [µg/mL] | IC50 (Streptococcus mutans) [µg/mL] | IC50 (Enterococcus faecalis) [µg/mL] | IC50 (Shigella flexneri) [µg/mL] | IC50 (Aspergillus flavus; [8]) [µg/mL] | IC50 (Aspergillus niger; [9]) [µg/mL] | IC50 (Nannizzia gypsea [2]; [10]) [µg/mL] | IC50 (Trichophyton rubrum; [11]) [µg/mL] | IC50 (Escherichia coli) [µg/mL] | IC50 [3] [µg/mL] | IC50 (Staphylococcus aureus) [µg/mL] | IC50 (Klebsiella aerogenes) [µg/mL] | other results
C[C@H](CCC(=O)N[C@@H](CO)[C@@H](O)c1ccccc1)[C@H]1CC[C@H]2[C@@H]3C(O)C[C@@H]4C[C@H](O)CC[C@]4(C)[C@H]3C[C@H](O)[C@]12C (some centres undefined) | > 250 | > 250 | > 250 | > 250 | 60 (≈ 108 µM) | 40 (≈ 71.7 µM) | > 250 | > 250 | > 250 | > 250 | > 250 | > 250 | 20 (≈ 35.9 µM) | > 250 | > 250 | IC50 (Cryptococcus neoformans): > 250 µg/mL; IC50 (Histoplasma capsulatum): > 250 µg/mL
C[C@H](CCC(=O)N[C@H](CO)[C@H](O)c1ccc([N+](=O)[O-])cc1)[C@H]1CC[C@H]2[C@@H]3C(O)C[C@@H]4C[C@H](O)CC[C@]4(C)[C@H]3C[C@H](O)[C@]12C (some centres undefined) | > 250 | > 250 | > 250 | > 250 | 6 (≈ 9.95 µM) | 60 (≈ 99.5 µM) | > 250 | > 250 | > 250 | > 250 | > 250 | > 250 | 100 (≈ 166 µM) | 75 (≈ 124 µM) | > 250 | IC50 (Cryptococcus neoformans): > 250 µg/mL; IC50 (Histoplasma capsulatum): > 250 µg/mL
C[C@@H]1[C@H](O)[C@@H](C)/C=C/C=C/C=C/C=C/C=C/C=C/C=C/[C@H](O[C@@H]2O[C@H](C)[C@@H](O)[C@H](N)[C@@H]2O)C[C@@H]2O[C@](O)(C[C@@H](O)C[C@@H](O)[C@H](O)CC[C@@H](O)C[C@@H](O)CC(=O)O[C@H]1C)C[C@H](O)[C@H]2C(=O)O [AMPHOTERICIN B] | – | – | 0.0625 (≈ 0.0676 µM) | – | – | – | – | 5 (≈ 5.41 µM) | 2.5 (≈ 2.71 µM) | – | 2.5 (≈ 2.71 µM) | – | – | – | – | IC50 (Sporothrix schenckii [4]): 5 µg/mL (≈ 5.41 µM); IC50 (Nannizzia gypsea [5]): 2.5 µg/mL (≈ 2.71 µM)
Clc1ccccc1C(c1ccccc1)(c1ccccc1)n1ccnc1 [CLOTRIMAZOLE] | – | 0.0312 (≈ 0.0906 µM) | 0.0312 (≈ 0.0906 µM) | – | – | – | – | 0.5 (≈ 1.45 µM) | 5 (≈ 14.5 µM) | 0.625 (≈ 1.81 µM) | 0.625 (≈ 1.81 µM) | – | – | – | – | –
CN[C@@H]1[C@H](O[C@H]2[C@H](O[C@H]3[C@H](O)[C@@H](O)[C@H](N=C(N)N)[C@@H](O)[C@@H]3N=C(N)N)O[C@@H](C)[C@]2(O)C=O)O[C@@H](CO)[C@H](O)[C@H]1O [STREPTOMYCIN] | 1.25 (≈ 2.15 µM) | – | – | – | 0.12 (≈ 0.206 µM) | 1.25 (≈ 2.15 µM) | 1.25 (≈ 2.15 µM) | – | – | – | – | 1.25 (≈ 2.15 µM) | 0.12 (≈ 0.206 µM) | 0.3 (≈ 0.516 µM) | 1.25 (≈ 2.15 µM) | –
CN[C@H](CC(C)C)C(=O)N[C@H]1C(=O)N[C@@H](CC(N)=O)C(=O)N[C@H]2C(=O)N[C@H]3C(=O)N[C@H](C(=O)N[C@H](C(=O)O)c4cc(O)cc(O)c4-c4cc3ccc4O)[C@H](O)c3ccc(c(Cl)c3)Oc3cc2cc(c3O[C@@H]2O[C@H](CO)[C@@H](O)[C@H](O)[C@H]2O[C@H]2C[C@](C)(N)[C@H](O)[C@H](C)O2)Oc2ccc(cc2Cl)[C@H]1O [VANCOMYCIN] | > 250 | – | – | > 250 | 0.12 (≈ 0.0828 µM) | 0.06 (≈ 0.0414 µM) | > 250 | – | – | – | – | > 250 | 0.3 (≈ 0.207 µM) | 0.12 (≈ 0.0828 µM) | > 250 | –
NYSTATIN | – | – | – | – | – | – | – | – | – | – | – | – | – | – | – | IC50 (Sporothrix schenckii [1]): 3.125 µg/mL; IC50 (Candida albicans): 0.25 µg/mL; IC50 (Aspergillus flavus): 2.5 µg/mL; IC50 (Aspergillus niger): 2.5 µg/mL; IC50 (Nannizzia gypsea [2]): 3.125 µg/mL; IC50 (Trichophyton rubrum): 2.5 µg/mL
